Data set [1] concerns Mus musculus. Kind of data set: Analgesic activity in sc dosed CD-1 mouse assessed as inhibition of phenylquinone-induced writhing administered 15 to 90 mins prior challenge measured 5 mins post challenge. Format: functional. As to conditions: CD-1, sc. An outline of the steps: (§1)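 Male CD-1 mice, 18–24 g, five per group, dosed 15, 30, 60 or 90 min before phenyl-p-benzoquinone (0.125% in 5% aqueous ethanol); vehicle controls. Writhes were counted over 10 min, starting 5 min after challenge. For dose–response, ten mice per dose were tested at the peak time, with four doses plus control, randomized. Result given as % inhibition of writhes; ED50 by computer linear regression.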

Data set [2] deals with Mus musculus. Kind of data set: Analgesic activity in sc dosed CD-1 mouse assessed as delay in response to noxious heat stimuli measured after 15 to 60 mins post dosing by D'Amour-Smith tail-flick method. The format is functional. Conditions: CD-1, Tail. Put shortly:
(§2)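 Male CD-1 mice, ten per group, held in a plexiglass restrainer; an intense light beam served as the noxious heat stimulus, and tail-flick latency was recorded automatically. Two baseline readings were taken, unstable animals were excluded, and a cutoff was set. Dosing was sc, with vehicle at 10 mL/kg. Tests ran at 15, 30, 45 and 60 min, then at the peak time for at least three doses. Response past cutoff counted as analgesia; ED50 by linear regression.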
For orientation: In hot-plate and tail-flick tests a longer latency is read as antinociception.

In data set [3] the test system is Mus musculus. Kind of data set: Inhibition of morphine-induced mania in CD-1 mouse assessed as inhibition of stereotypic activity at 10 mg/kg, sc measured after 15 to 30 mins. Format: functional. Conditions: for inhibition in vivo at 10 mg/kg: CD-1, sc, route subcutaneous. Put shortly: (§3)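 Male mice, 18–30 g, two pairs per group, dosed randomly. Controls received morphine sulfate 25 mg/kg sc; test groups received morphine plus compound. Animals were watched for 15–30 min for stereotyped increase in motor activity, and blocking of this behaviour was scored positive. For dose range, ED50 by linear regression.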

For data set [4], the system named is Mus musculus. Kind of data set: Analgesic activity in po dosed CD-1 mouse assessed as inhibition of phenylquinone-induced writhing administered 15 to 90 mins prior challenge measured 5 mins post challenge. Format: functional. Conditions: CD-1, po. Put shortly:
as §1

The test system of data set [5] is Mus musculus. The data set can be described thus: Inhibition of morphine-induced mania in sc dosed CD-1 mouse assessed as inhibition of stereotypic activity measured after 15 to 30 mins. The format is functional. Put shortly:
as §3

The subject of data set [6] is Mus musculus. Kind of data set: Toxicity in sc dosed CD-1 mouse assessed as physical dependence liability by infusion test. The format is organism-based. As to conditions: in vivo.
Data set [7] concerns Mus musculus. The data set can be described thus: Analgesic activity in CD-1 mouse assessed as delay in response to noxious heat stimuli at 2 mg/kg, sc measured after 15 to 60 mins post dosing by D'Amour-Smith tail-flick method relative to control. Conditions: route subcutaneous. Format: functional. Put shortly: as §2
Data set [8] concerns Mus musculus. Kind of data set: Analgesic activity in CD-1 mouse assessed as delay in response to noxious heat stimuli at 25 mg/kg, sc measured after 15 to 60 mins post dosing by D'Amour-Smith tail-flick method relative to control. Format: functional. Conditions: route subcutaneous. An outline of the steps:
as §2

In data set [9] the test system is Mus musculus. The data set can be described thus: Analgesic activity in CD-1 mouse assessed as inhibition of phenylquinone-induced writhing at 10 mg/kg, sc administered 15 to 90 mins prior challenge measured 5 mins post challenge. The format is functional. Conditions: CD-1, sc, route subcutaneous. Put shortly:
as §1
Background: Writhing tests count abdominal constrictions after an irritant is injected.

Data set [10] has as its system Mus musculus. Kind of data set: Toxicity in sc dosed CD-1 mouse assessed as overt effects. Conditions: in vivo. The format is organism-based.
The subject of data set [11] is Mus musculus. The data set can be described thus: Analgesic activity in po dosed CD-1 mouse assessed as delay in response to noxious heat stimuli measured after 15 to 60 mins post dosing by D'Amour-Smith tail-flick method. The format is functional. Conditions: CD-1, Tail.

Activity calls are given as the source filed them. Some results are limits rather than exact numbers.

Take `Br.Oc1cccc(C23CCC(C2)N(CCc2ccc(Cl)c(Cl)c2)CC3)c1` (racemic): the ED50 (usually the dose at which the effect has come halfway, by size or by number of responders) was 0.75 mg/kg with Mus musculus [1] and 2.73 mg/kg in the data set with Mus musculus [2]. In the data set on Mus musculus [3], the inhibition result is “inactive”.
With `Br.Oc1cccc(C23CCC(C2)N(CCc2cccc(Cl)c2)CC3)c1` (racemic), the ED50 in the data set with Mus musculus [1] was found to be 0.46 mg/kg; with Mus musculus [2] it was 5.46 mg/kg. Besides, the inhibition in vivo (as a rule, how much of the control response was suppressed) at 10 mg/kg in the data set on Mus musculus [3] is 20%.
The matching figures for `Br.Oc1cccc(C23CCC(C2)N(CCc2ccc(Cl)cc2)CC3)c1` (racemic): 0.42 mg/kg, 7.32 mg/kg and 50%.
As to `Br.Oc1cccc(C23CCC(C2)N(CCc2ccccc2)CC3)c1` (racemic), the 50% effective dose (ED50) with Mus musculus [1] turned out to be 0.68 mg/kg; in the data set with Mus musculus [4], 60.9 mg/kg; with Mus musculus [2] it was 6.45 mg/kg; in the data set on Mus musculus [5] (CD-1, sc), 1.06 mg/kg. Further, the Activity entry in the data set with Mus musculus [6] is on record as “Non-toxic”.
For the compound `Br.O=C(CCCN1CCC2(c3cccc(O)c3)CCC1C2)c1ccc(F)cc1` (racemic), the median effective dose (ED50) with Mus musculus [1] is 0.35 mg/kg; with Mus musculus [5] (CD-1, sc) it was 2.01 mg/kg. In the data set on Mus musculus [7], the Activity amounted to 40%.
With `Br.Oc1cccc(C23CCC(C2)N(Cc2ccco2)CC3)c1` (racemic), the 50% effective dose (ED50) turned out to be 22.7 mg/kg in the data set with Mus musculus [1]; 10 mg/kg with Mus musculus [2]; 3.7 mg/kg in the data set on Mus musculus [5] (CD-1, sc).
For the compound `Br.CC(C)=CCN1CCC2(c3cccc(O)c3)CCC1C2` (racemic), in the data set with Mus musculus [1], the median effective dose (ED50) was determined as 25 mg/kg. The Activity with Mus musculus [8] is 20%. The inhibition result with Mus musculus [3] was “inactive”.
On to `Br.Oc1cccc(C23CCC(C2)N(CC2CC2)CC3)c1` (racemic), for which, in the data set on Mus musculus [1], the ED50 stood at 5.44 mg/kg. In addition, the Activity in the data set on Mus musculus [8] is listed as 30%. Besides, the inhibition in vivo at 10 mg/kg with Mus musculus [3] is 20%.
For the compound `Br.CCCCCN1CCC2(c3cccc(O)c3)CCC1C2` (racemic), the 50% effective dose (ED50) in the data set on Mus musculus [1] was 8.34 mg/kg; with Mus musculus [5] (CD-1, sc) it was 4.31 mg/kg. Moreover, the Activity in the data set on Mus musculus [8] came out at 20%.
As for `Br.CCCCN1CCC2(c3cccc(O)c3)CCC1C2` (racemic), in the data set on Mus musculus [1], the 50% effective dose (ED50) is 8.66 mg/kg. In addition, the Activity in the data set with Mus musculus [8] is recorded as 30%. In addition, in the data set with Mus musculus [3], the inhibition in vivo at 10 mg/kg came to 40%.
In the case of `Br.CCCN1CCC2(c3cccc(O)c3)CCC1C2` (racemic), the ED50 in the data set on Mus musculus [1] came out at 8.79 mg/kg. Moreover, the Activity with Mus musculus [8] is listed as 20%. In addition, the inhibition entry with Mus musculus [3] is “inactive”.
Take `Br.CCN1CCC2(c3cccc(O)c3)CCC1C2` (racemic): the Activity in the data set with Mus musculus [8] is given as 30%. In the data set with Mus musculus [9], the inhibition in vivo at 10 mg/kg amounted to 41%. Besides, the inhibition entry in the data set on Mus musculus [3] was “inactive”.
As for `Br.CN1CCC2(c3cccc(O)c3)CCC1C2` (racemic), the ED50 in the data set on Mus musculus [1] amounted to 10 mg/kg. In the data set on Mus musculus [8], the Activity is given as 40%.
Regarding `Br.COc1cccc(C23CCC(C2)N(CCc2ccccc2)CC3)c1` (racemic), the results for the 50% effective dose (ED50) in the data set with Mus musculus [1] and with Mus musculus [2] were 5.99 mg/kg and 13 mg/kg, respectively. The median effective dose (ED50) entry in the data set on Mus musculus [5] was “Active”.
Turning to `Br.COc1cccc(C23CCC(C2)N(CCCC(=O)c2ccc(F)cc2)CC3)c1` (racemic), the ED50 in the data set with Mus musculus [1] worked out at 0.85 mg/kg; in the data set with Mus musculus [5] (CD-1, sc), 3.7 mg/kg. Moreover, the Activity in the data set with Mus musculus [7] is recorded as 10%.
Consider `Br.CCCCCN1CCC2(c3cccc(OC)c3)CCC1C2` (racemic), for which the median effective dose (ED50) with Mus musculus [1] came to 5.77 mg/kg. In the data set with Mus musculus [8], the Activity came to 40%. Also, the inhibition entry in the data set with Mus musculus [3] was “inactive”.
Regarding `Br.CCCCN1CCC2(c3cccc(OC)c3)CCC1C2` (racemic), the ED50 with Mus musculus [1] turned out to be 4.87 mg/kg; in the data set on Mus musculus [2], 9.71 mg/kg. Also, in the data set on Mus musculus [3], the inhibition entry is “inactive”.
With `Br.CCCN1CCC2(c3cccc(OC)c3)CCC1C2` (racemic), the ED50 in the data set with Mus musculus [1] amounted to 7.4 mg/kg; in the data set with Mus musculus [5] (CD-1, sc), 8.3 mg/kg. Moreover, in the data set with Mus musculus [8], the Activity came out at 40%.
Consider `Br.CCN1CCC2(c3cccc(OC)c3)CCC1C2` (racemic), for which the figures for the 50% effective dose (ED50) with Mus musculus [1] and in the data set with Mus musculus [2] were 11.9 mg/kg and 17.7 mg/kg, respectively. Moreover, in the data set on Mus musculus [3], the inhibition in vivo at 10 mg/kg came out at 10%.
On to `Br.COc1cccc(C23CCC(C2)N(C)CC3)c1` (racemic), for which the ED50 was 6.96 mg/kg in the data set on Mus musculus [1] and 50 mg/kg in the data set on Mus musculus [5] (CD-1, sc). Moreover, in the data set with Mus musculus [8], the Activity is 10%.
As for `Br.Cc1ccc(CCN2CCC3(c4cccc(O)c4)CCC2C3)cc1` (racemic), the ED50 in the data set with Mus musculus [1] was 0.58 mg/kg; in the data set with Mus musculus [2] it was 8.54 mg/kg; in the data set on Mus musculus [5] (CD-1, sc) it was ≤ 10 mg/kg.
`Br.Oc1ccc(CCN2CCC3(c4cccc(O)c4)CCC2C3)cc1` (racemic): the 50% effective dose (ED50) in the data set on Mus musculus [1] was 2.08 mg/kg; with Mus musculus [2] it was 25 mg/kg. In addition, the inhibition in vivo at 10 mg/kg in the data set with Mus musculus [3] came to 20%. Further, in the data set on Mus musculus [10], the Activity result was “Toxic”.
As for `Br.Oc1cccc(C23CCC(C2)N(CCc2cccs2)CC3)c1` (racemic), the ED50 was determined as 0.72 mg/kg with Mus musculus [1]; 11 mg/kg in the data set with Mus musculus [2]; 10 mg/kg with Mus musculus [5] (CD-1, sc).
Regarding `Br.CC(=O)Oc1cccc(C23CCC(C2)N(C)CC3)c1` (racemic), the ED50 was 14.1 mg/kg in the data set with Mus musculus [1] and 16 mg/kg with Mus musculus [5] (CD-1, sc). The Activity in the data set on Mus musculus [8] came out at 14%.
In the case of `Br.CC(=O)Oc1cccc(C23CCC(C2)N(CCc2ccccc2)CC3)c1` (racemic), the median effective dose (ED50) in the data set with Mus musculus [1] is 1 mg/kg; with Mus musculus [4] it was 15.2 mg/kg; in the data set with Mus musculus [2], 2.82 mg/kg; with Mus musculus [11], 35 mg/kg. Besides, the inhibition result with Mus musculus [3] is “inactive”.
With `Br.CC(=O)Oc1cccc(C23CCC(C2)N(CCc2cccs2)CC3)c1` (racemic), the ED50 in the data set on Mus musculus [1] is 0.95 mg/kg; with Mus musculus [4], 64 mg/kg; in the data set with Mus musculus [2], ≤ 3.8 mg/kg.
Turning to `CC(C)=CCN1CC[C@]2(C)c3cc(O)ccc3C[C@H]1[C@H]2C` [(+)-PENTAZOCINE], the ED50 in the data set on Mus musculus [1] is 2.4 mg/kg; in the data set on Mus musculus [2], 14.6 mg/kg; in the data set on Mus musculus [5] (CD-1, sc), 13.8 mg/kg.
Take `CN1CC[C@]23c4c5ccc(O)c4O[C@H]2[C@@H](O)C=C[C@H]3[C@H]1C5` [MORPHINE]: the 50% effective dose (ED50) with Mus musculus [1] worked out at 0.68 mg/kg.
Regarding `C=CCN1CC[C@]23c4c5ccc(O)c4O[C@H]2[C@@H](O)C=C[C@H]3[C@H]1C5` [NALORPHINE], in the data set on Mus musculus [5] (CD-1, sc), the ED50 amounted to 0.43 mg/kg.

Source of the values: ChEMBL document CHEMBL3243986, “Synthesis and analgetic activity of some 5-aryl-2azabicyclo[3.2.1]octanes” (J Med Chem, 1978).
